For eight compounds, Kd and Activity results are on record in ChEMBL document CHEMBL4480452, “Molecular recognition of a branched peptide with HIV-1 Rev Response Element (RRE) RNA” (Bioorg Med Chem, 2019).

Experiment [1] concerns the target Rev responsive element (RRE) RNA. The experiment in a line: Binding affinity to HIV-1 rev response element SL-IIB RNA by 2-Aminopurine-based fluorescence spectrophotometric analysis. In kind it is nucleic-acid assay, Human immunodeficiency virus 1.
For experiment [2] the target is unchanged. Kind of experiment: Binding affinity to HIV-1 rev response element SL-IIB RNA in presence of 10 times no bulge RRE RNA by 2-Aminopurine-based fluorescence spectrophotometric analysis. Format: nucleic-acid assay, Human immunodeficiency virus 1. The procedure, abridged:
(§1)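 Same 2-AP titration, run with 10-fold excess of unlabeled competitor nucleic acid. Conditions: 0.1 μM refolded 2-AP RRE SL-IIB RNA, peptide 0–20 μM, pH 7.0 phosphate/KCl/MgCl2 buffer, ex 310 / em 372 nm. Kd from Hill fit, at least duplicate, SD.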

The target is the same in experiment [3]. Kind of experiment: Binding affinity to HIV-1 rev response element SL-IIB RNA in presence of 10 times TAR RNA by 2-Aminopurine-based fluorescence spectrophotometric analysis. In kind it is nucleic-acid assay, Human immunodeficiency virus 1. The method in brief: as §1
Experiment [4] concerns Rev responsive element (RRE) RNA. Kind of experiment: Binding affinity to internal loop and upper stem/ apical loop regions of 5-32P-labeled HIV-1 NL4-3 rev response element SL-IIB RNA by RNases A and V1 based RNase protection assay. In kind it is nucleic-acid assay. Particulars: Human immunodeficiency virus 1. The procedure, abridged: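 5′-32P-labeled RRE SL-IIB (10 nM) with 200 nM unlabeled RNA, refolded at 95 °C for 3 min and snap-cooled. Incubated with peptide (0–20 μM) on ice for 4 h in 10 mM Tris pH 7, 100 mM KCl, 10 mM MgCl2. Digested on ice with RNase V1 (0.002 U, 10 min) or RNase A (20 ng, 1 h). Cleavage read on 12% denaturing PAGE by autoradiography.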

The target in experiment [5] is Rev responsive element (RRE) RNA. Kind of experiment: Binding affinity to HIV-1 rev response element SL-IIB RNA in presence of 10 times RRE DNA by 2-Aminopurine-based fluorescence spectrophotometric analysis. In kind it is nucleic-acid assay, Human immunodeficiency virus 1. The method in brief:
as §1

Experiment [6] deals with Rev responsive element (RRE) RNA. Kind of experiment: Binding affinity to SL1 and SL2 regions of 234 nucleotide long HIV-1 NL4-3 rev response element RNA by SHAPE-MaP technology assay. Format: nucleic-acid assay. The conditions noted are these: Human immunodeficiency virus 1. The method in brief: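 234-nt RRE RNA (5 pmol), renatured then folded at 37 °C for 15 min (70 mM Tris pH 8.0, 180 mM KCl, 8 mM MgCl2, 5% glycerol). Peptide added at 1:1 or 1:10 RNA:peptide for 15 min at 37 °C, then 1M7 for 5 min at 37 °C, with DMSO and denaturing controls. Read by MaP reverse transcription, PCR and sequencing; reactivity compared by nucleotide position.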

Experiment [7] shares this test system. The experiment in a line: Binding affinity to HIV-1 NL4-3 5-32P-labeled rev response element SL-IIB RNA by RNases A and V1 based RNase protection assay. Particulars: Human immunodeficiency virus 1.

Activity calls are given as the source filed them. The calls are words filed in the database; no cut-off is given here.

As for `N=C(N)N[C@@H]1C[C@@H](C(=O)N[C@H]2CN[C@@H](C(=O)N[C@@H](Cc3ccc(O)cc3)C(N)=O)C2)N(C(=O)CN(CCNC(=O)[C@H](CCCCNC(=O)[C@@H]2C[C@@H](NC(=N)N)CN2C(=O)[C@H]2C[C@@H](N)CN2C(=O)[C@@H](N)CCCCNC(=O)c2cnccn2)NC(=O)[C@@H]2C[C@@H](NC(=N)N)CN2C(=O)[C@H]2C[C@@H](N)CN2C(=O)[C@@H](N)CCCCNC(=O)c2cnccn2)C(=O)Cn2cnc3c(=O)[nH]c(N)nc32)C1`, the equilibrium dissociation constant (Kd) (usually the equilibrium constant for the complex coming apart) in experiment [1] worked out at 1110 nM. The same measure, in the same setting: the same measure for `N=C(N)N[C@@H]1C[C@@H](C(=O)N2C[C@H](NC(=N)N)C[C@H]2C(=O)N[C@@H](CCCCNC(=O)c2cnccn2)C(=O)N[C@@H](Cc2ccc(O)cc2)C(N)=O)N(C(=O)[C@H](CCCCNC(=O)[C@H](CCCCNC(=O)c2cnccn2)NC(=O)[C@H]2C[C@@H](NC(=O)[C@@H]3C[C@@H](NC(=N)N)CN3)CN2)NC(=O)[C@H](CCCCNC(=O)c2cnccn2)NC(=O)[C@H]2C[C@@H](NC(=O)[C@@H]3C[C@@H](NC(=N)N)CN3)CN2)C1`: 1300 nM; for `N=C(N)N[C@H]1CN[C@H](C(=O)N2C[C@H](N)C[C@@H]2C(=O)NCCN(CC(=O)NCCCC[C@H](NC(=O)CN(CCNC(=O)[C@H]2C[C@@H](N)CN2C(=O)[C@@H]2C[C@@H](NC(=N)N)CN2)C(=O)Cn2cnc3c(=O)[nH]c(N)nc32)C(=O)NCCN(CC(=O)N[C@@H](CCCCNC(=O)c2cnccn2)C(=O)N[C@@H](CCCCNC(=O)c2ccc(B(O)O)cc2)C(=O)N[C@@H](Cc2ccc(O)cc2)C(N)=O)C(=O)Cn2cnc3c(=O)[nH]c(N)nc32)C(=O)Cn2cnc3c(=O)[nH]c(N)nc32)C1`: 1180 nM; for `N=C(N)N[C@@H]1C[C@@H](C(=O)NCCN(CC(=O)N[C@@H](CCCCNC(=O)c2ccc(B(O)O)cc2)C(=O)N[C@@H](Cc2ccc(O)cc2)C(N)=O)C(=O)Cn2cnc3c(=O)[nH]c(N)nc32)N(C(=O)[C@H](CCCCNC(=O)[C@@H]2C[C@@H](NC(=N)N)CN2C(=O)[C@H]2C[C@@H](NC(=O)[C@@H]3C[C@@H](NC(=N)N)CN3)CN2)NC(=O)[C@@H]2C[C@@H](NC(=N)N)CN2C(=O)[C@H]2C[C@@H](NC(=O)[C@@H]3C[C@@H](NC(=N)N)CN3)CN2)C1`: 630 nM. Regarding `N=C(N)N[C@H]1CN[C@H](C(=O)N[C@H]2CN[C@@H](C(=O)N[C@@H](Cc3cccc4ccccc34)C(=O)NCCCC[C@H](NC(=O)[C@H](Cc3cccc4ccccc34)NC(=O)[C@H]3C[C@@H](NC(=O)[C@@H]4C[C@@H](NC(=N)N)CN4)CN3)C(=O)NCCN(CC(=O)NCCN(CC(=O)N[C@@H](Cc3cccc4ccccc34)C(=O)N[C@@H](Cc3ccc(O)cc3)C(N)=O)C(=O)Cn3cnc4c(=O)[nH]c(N)nc43)C(=O)Cn3cnc4c(=O)[nH]c(N)nc43)C2)C1`, the Kd in experiment [1] was 660 nM. As to `N=C(N)N[C@@H]1C[C@@H](C(=O)N2C[C@H](N)C[C@@H]2C(=O)N[C@@H](Cc2ccc(O)cc2)C(N)=O)N(C(=O)[C@H]2C[C@@H](N)CN2C(=O)[C@H](CCCCNC(=O)[C@H]2C[C@@H](N)CN2C(=O)[C@@H]2C[C@@H](NC(=N)N)CN2C(=O)[C@H]2C[C@@H](N)CN2)NC(=O)[C@H]2C[C@@H](N)CN2C(=O)[C@@H]2C[C@@H](NC(=N)N)CN2C(=O)[C@H]2C[C@@H](N)CN2)C1`, the Kd in experiment [1] was determined as 720 nM. As for `N=C(N)N[C@@H]1C[C@@H](C(=O)NCCN(CC(=O)N[C@@H](CCCCNC(=O)c2ccc(B(O)O)cc2)C(=O)N[C@@H](Cc2ccc(O)cc2)C(N)=O)C(=O)Cn2cnc3c(=O)[nH]c(N)nc32)N(C(=O)[C@H](CCCCNC(=O)[C@@H]2C[C@@H](NC(=N)N)CN2C(=O)[C@@H]2C[C@@H](NC(=N)N)CN2C(=O)[C@H]2C[C@@H](N)CN2)NC(=O)[C@@H]2C[C@@H](NC(=N)N)CN2C(=O)[C@@H]2C[C@@H](NC(=N)N)CN2C(=O)[C@H]2C[C@@H](N)CN2)C1`, the Kd is 1140 nM in experiment [2], 3520 nM in experiment [3], 400 to 410 nM in experiment [1] and 1480 nM in experiment [5]. In addition, the outcome in experiment [4], in experiment [6] and in experiment [7] was Active. `N=C(N)N[C@@H]1C[C@@H](C(=O)NCCCC[C@H](NC(=O)[C@@H]2C[C@@H](NC(=N)N)CN2C(=O)[C@H]2C[C@@H](N)CN2C(=O)[C@@H]2C[C@@H](NC(=N)N)CN2)C(=O)N[C@@H](CCCCNC(=O)c2cnccn2)C(=O)N[C@@H](CCCCNC(=O)c2cnccn2)C(=O)NCCN(CC(=O)N[C@@H](Cc2ccc(O)cc2)C(N)=O)C(=O)Cn2cnc3c(=O)[nH]c(N)nc32)N(C(=O)[C@H]2C[C@@H](N)CN2C(=O)[C@@H]2C[C@@H](NC(=N)N)CN2)C1` yielded a Kd in experiment [1] of 1120 nM.
